Values joined by “and” are separate entries in the source; they are usually repeats but may differ in a detail not shown here. Equal entries are not always repeated.
Tests used:
Mus musculus [1] = experiment: Percentage change in plasma glucose after 4 days of treatment in db/db mouse at 100 mg/kg (po) in a postprandial assay; format: functional
Summary of the method: (§1)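 Male db/db (C57BL/KsJ) mice; postprandial assay after 4 days of oral dosing. Result is % change in plasma glucose relative to the vehicle-treated group. Values are mean ± SE with 4–6 mice per group; p < 0.05 flagged.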

Mus musculus [2] = experiment: Percentage change in plasma glucose after 4 days of treatment in db/db mouse at 5 mg/kg (po) in a postprandial assay; format: functional; summary of the method: as §1
Mus musculus [3] = experiment: Percentage change in plasma glucose after 4 days of treatment in db/db mouse at 1 mg/kg (po) in a postprandial assay; format: functional; summary of the method: as §1
Mus musculus [4] = experiment: Percentage change in plasma glucose after 4 days of treatment in db/db mouse at 20 mg/kg (po) in a postprandial assay; format: functional; summary of the method: as §1
Mus musculus [5] = experiment: Plasma glucose after treatment in obese ob/ob mice at 200 mg/kg (po); format: functional
Summary of the method: (§2)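 Female obese ob/ob (C57BL/6J) mice, 3-5 months old, fed ad libitum. Oral gavage once daily for 10 days, vehicle 0.2 mL 2% Tween 80/saline (w/v). Decapitated 4 h after the last dose; blood assayed for glucose. Mean ± SEM; p < 0.05 versus vehicle.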

Mus musculus [6] = experiment: Plasma glucose after treatment in obese ob/ob mice at 50 mg/kg (po); format: functional; summary of the method: as §2
Mus musculus [7] = experiment: Percentage change in plasma glucose after 4 days of treatment in db/db mouse at 5 mg/kg (po) in a postprandial assay
Mus musculus [8] = experiment: Percentage change in plasma glucose after 4 days of treatment in db/db mouse at 1 mg/kg (po) in a postprandial assay
Rattus norvegicus [9] = experiment: Change in plasma glucose levels of streptozocin-diabetic rats wtih type I diabetes at dose of 5 mg/kg, po; format: functional
Summary of the method: (§3)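 Male Sprague-Dawley rats made diabetic with streptozocin (100 mg/kg, ip). Drug or vehicle given orally once daily for 3 weeks. Tail-tip blood taken 90 min after the last dose and assayed for plasma glucose. Mean ± SE, n = 9-12 per group.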

Rattus norvegicus [10] = experiment: Volume of urine collected after treatment in nondiabetic rats at the dose of 5 mg/kg; format: functional
Summary of the method: (§4)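 Male Sprague-Dawley rats (nondiabetic), dosed daily by mouth for 11 days. Urine collected over 24 h and assayed for glucose; urine volume, water intake and food intake also measured. Values are mean ± SE, n = 6 per group.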

Rattus norvegicus [11] = experiment: Volume of water consumed by the rat at a dose of 25 mg/kg; format: functional; summary of the method: as §4
Mus musculus [12] = experiment: Plasma glucose after treatment in obese ob/ob mice at 20 mg/kg (po); format: functional; summary of the method: as §2
Rattus norvegicus [13] = experiment: Volume of urine collected after treatment in nondiabetic rats at the dose of 25 mg/kg; format: functional; summary of the method: as §4
Rattus norvegicus [14] = experiment: Volume of water consumed by the rat at a dose of 5 mg/kg; format: functional; summary of the method: as §4
Rattus norvegicus [15] = experiment: Amount of food consumed by the rat at a dose of 25 mg/kg; format: functional; summary of the method: as §4
Rattus norvegicus [16] = experiment: Plasma glucose levels of nondiabetic rats after 4 hour of drug administration (25 mg/Kg, po); format: functional
Summary of the method: (§5)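 Single oral dose to male Sprague-Dawley nondiabetic rats. Tail-tip blood sampled before dosing and at 1, 2 and 4 h after dosing for plasma glucose. Mean ± SE, n = 5 per group; compared with the respective vehicle group.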

Rattus norvegicus [17] = experiment: Change in plasma glucose levels of streptozocin-diabetic rats wtih type I diabetes at dose of 25 mg/kg, po; format: functional; summary of the method: as §3
Rattus norvegicus [18] = experiment: Amount of food consumed by the rat at a dose of 5 mg/kg; format: functional; summary of the method: as §4
Rattus norvegicus [19] = experiment: Plasma glucose levels of nondiabetic rats after 2 hour of drug administration (25 mg/Kg, po); format: functional; summary of the method: as §5
Rattus norvegicus [20] = experiment: Volume of urine collected after treatment in nondiabetic rats at the dose of 10 mg/kg; format: functional; summary of the method: as §4
Rattus norvegicus [21] = experiment: Volume of water consumed by the rat at a dose of 10 mg/kg; format: functional; summary of the method: as §4
Mus musculus [22] = experiment: Plasma glucose after treatment in obese ob/ob mice at 5 mg/kg (po); format: functional; summary of the method: as §2
Rattus norvegicus [23] = experiment: Plasma glucose levels of nondiabetic rats after 1 hour of drug administration (25 mg/Kg, po); format: functional; summary of the method: as §5
Rattus norvegicus [24] = experiment: Amount of food consumed by the rat at a dose of 10 mg/kg; format: functional; summary of the method: as §4
Rattus norvegicus [25] = experiment: Change in urinary glucose excretion of nondiabetic rats at the dose of 25 mg/kg; format: functional, Urine
Rattus norvegicus [26] = experiment: Plasma glucose levels of nondiabetic rats after 0 hour of drug administration (25 mg/Kg, po); format: functional; summary of the method: as §5
[27] = dose 5 mg/kg, in the assay text read “5 mg/kg” for “100 mg/kg”

O=S1NC(CCCCc2ccc3ccccc3c2)=NO1 (centres undefined)
Change (Mus musculus [1]; dose 100 mg/kg): -28%

O=S1NC(Cc2ccc3ccc(Cl)cc3c2)=NO1 (centres undefined)
Change (Mus musculus [2]): <-15%

Cc1ccc2ccc(CC3=NOS(=O)N3)cc2c1Br (centres undefined)
Change (Mus musculus [2]): -21%

C=Cc1cccc2cc(CC3=NOS(=O)N3)ccc12 (centres undefined)
Change (Mus musculus [2]): -17%

O=S1NC(Cc2ccc3cc(Br)ccc3c2)=NO1 (centres undefined)
Change (Mus musculus [2]): -25% | Change (Mus musculus [3]): <-15%

O=S1NC(C(Cc2ccccc2)c2ccc3ccccc3c2)=NO1 (centres undefined)
Change (Mus musculus [4]): <-15%

C#Cc1cccc2cc(CC3=NOS(=O)N3)ccc12 (centres undefined)
Change (Mus musculus [1]; [27]): -45% | Change (Mus musculus [3]): -19%

CN(C)C(=N)NC(=N)N [METFORMIN]
Glucose level (Mus musculus [5]): 208 mg/dL | Glucose level (Mus musculus [6]): 253 mg/dL

Cc1cccc2cc(CC3=NOS(=O)N3)ccc12 (centres undefined)
Change (Mus musculus [1]; [27]): -37% | Change (Mus musculus [3]): <-15%

CC(C1=NOS(=O)N1)c1ccc2ccccc2c1 (centres undefined)
Change (Mus musculus [4]): -49%

O=S1NC(Cc2ccc3cc(F)ccc3c2Br)=NO1 (centres undefined)
Change (Mus musculus [2]): -16%

O=S1NC(Cc2ccc3cccc(Br)c3c2)=NO1 (centres undefined)
Change (Mus musculus [1]; dose 100 mg/kg): -59% and -48%

O=S1NC(CCc2ccc3ccccc3c2)=NO1 (centres undefined)
Change (Mus musculus [4]): -38%

O=S1NC(Cc2ccc3cccc(Cl)c3c2)=NO1 (centres undefined)
Change (Mus musculus [1]; [27]): -55% | Change (Mus musculus [3]): <-15%

O=S1NC(COc2ccc3ccccc3c2)=NO1 (centres undefined)
Change (Mus musculus [4]): <-15%

Cc1cc2ccccc2c(Br)c1CC1=NOS(=O)N1 (centres undefined)
Change (Mus musculus [2]): -34% | Change (Mus musculus [3]): <-15%

Cc1cc2ccccc2cc1CC1=NOS(=O)N1 (centres undefined)
Change (Mus musculus [1]; dose 100 mg/kg): -36% and -20%

Cc1ccc2ccc(CC3=NOS(=O)N3)cc2c1 (centres undefined)
Change (Mus musculus [4]): -36%

COc1c(CC2=NOS(=O)N2)ccc2ccccc12 (centres undefined)
Change (Mus musculus [2]): -43% | Change (Mus musculus [3]): <-15%

Cc1c(CC2=NOS(=O)N2)ccc2ccccc12 (centres undefined)
Change (Mus musculus [1]; dose 100 mg/kg): -36% and -20%

O=S1NC(Cc2cc3ccccc3cc2Br)=NO1 (centres undefined)
Change (Mus musculus [2]): -28% | Change (Mus musculus [3]): <-15%

CCc1cccc2cc(CC3=NOS(=O)N3)ccc12 (centres undefined)
Change (Mus musculus [1]; [27]): -23% | Change (Mus musculus [3]): <-15%

O=S1NC(Cc2ccc3cc(F)ccc3c2Cl)=NO1 (centres undefined)
Change (Mus musculus [7]): <-15%

O=S1NC(Cc2ccc3c(C(F)(F)F)cccc3c2)=NO1 (centres undefined)
Change (Mus musculus [1]; [27]): -30% | Change (Mus musculus [3]): <-15%

CC(CC1=NOS(=O)N1)c1ccc2ccccc2c1 (centres undefined)
Change (Mus musculus [4]): -27%

CSc1cccc2cc(CC3=NOS(=O)N3)ccc12 (centres undefined)
Change (Mus musculus [2]): <-15%

COc1cc2ccccc2cc1CC1=NOS(=O)N1 (centres undefined)
Change (Mus musculus [8]): -16%

O=S1NC(Cc2ccc3ccccc3c2Br)=NO1 (centres undefined)
Change (Mus musculus [1]; dose 100 mg/kg): -40% and -21%

O=S1NC(Cc2cc3ccccc3cc2C(F)(F)F)=NO1 (centres undefined)
Change (Mus musculus [1]; [27]): -30% | Change (Mus musculus [3]): <-15%

N#Cc1cccc2ccc(CC3=NOS(=O)N3)cc12 (centres undefined)
Change (Mus musculus [2]): <-15% | Change (Mus musculus [3]): <-15%

O=S1NC(Cc2ccc3c(Cl)cccc3c2)=NO1 (centres undefined)
Glucose level (Rattus norvegicus [9]): 329 mg/dL | urine volume (Rattus norvegicus [10]): 29 mL/day | Consumption (Rattus norvegicus [11]): 59 mL/day | Glucose level (Mus musculus [12]): 199 mg/dL | urine volume (Rattus norvegicus [13]): 37 mL/day | Consumption (Rattus norvegicus [14]): 49 mL/day | Consumption (Rattus norvegicus [15]): 25 g/day | Glucose level (Rattus norvegicus [16]): 118 mg/dL | Glucose level (Rattus norvegicus [17]): 255 mg/dL | Consumption (Rattus norvegicus [18]): 25 g/day | Glucose level (Rattus norvegicus [19]): 122 mg/dL | Change (Mus musculus [1]; dose 100 mg/kg): -44% and -21% | urine volume (Rattus norvegicus [20]): 23 mL/day | Consumption (Rattus norvegicus [21]): 45 mL/day | Glucose level (Mus musculus [22]): 223 mg/dL | Glucose level (Rattus norvegicus [23]): 120 mg/dL | Consumption (Rattus norvegicus [24]): 25 g/day | Glucose level (Rattus norvegicus [25]): 5.7 g dl-1 and 2.1 g day-1 | Glucose level (Rattus norvegicus [26]): 111 mg/dL

COc1cccc2cc(CC3=NOS(=O)N3)ccc12 (centres undefined)
Change (Mus musculus [8]): <-15% | Change (Mus musculus [7]): <-15%

CCc1c(CC2=NOS(=O)N2)ccc2ccccc12 (centres undefined)
Change (Mus musculus [1]; dose 5 mg/kg, in the assay text read “at 5 mg/kg” for “at 100 mg/kg”): -24% | Change (Mus musculus [3]): <-15%

O=S1NC(Cc2cc3ccccc3cc2Cl)=NO1 (centres undefined)
Change (Mus musculus [1]; [27]): -44% | Change (Mus musculus [3]): <-15%

COc1ccc2ccc(CC3=NOS(=O)N3)cc2c1 (centres undefined)
Change (Mus musculus [2]): -19%

COc1ccc2cc(CC3=NOS(=O)N3)ccc2c1 (centres undefined)
Change (Mus musculus [4]): <-15%

COc1ccc(Cl)cc1C(=O)NCCc1ccc(S(=O)(=O)NC(=O)NC2CCCCC2)cc1 [GLYBURIDE]
Glucose level (Mus musculus [12]): 311 mg/dL | Glucose level (Rattus norvegicus [16]): 55 mg/dL | Glucose level (Rattus norvegicus [19]): 51 mg/dL | Glucose level (Mus musculus [22]): 297 mg/dL | Glucose level (Rattus norvegicus [23]): 71 mg/dL | Glucose level (Rattus norvegicus [26]): 110 mg/dL

O=S1NC(Cc2ccc3ccc(Br)cc3c2)=NO1 (centres undefined)
Change (Mus musculus [2]): <-15%

COc1c(CC2=NOS(=O)N2)cc(Cl)c2ccccc12 (centres undefined)
Change (Mus musculus [2]): -31% | Change (Mus musculus [3]): -17%

O=S1NC(Cc2ccc3ccccc3c2F)=NO1 (centres undefined)
Change (Mus musculus [1]; [27]): -39% | Change (Mus musculus [3]): <-15%

CC(C)(C1=NOS(=O)N1)c1ccc2ccccc2c1 (centres undefined)
Change (Mus musculus [4]): <-15%

COc1ccc(Br)c2cc(CC3=NOS(=O)N3)ccc12 (centres undefined)
Change (Mus musculus [3]): <-15%

O=S1NC(Cc2ccc3ccccc3c2)=NO1 (centres undefined)
Change (Mus musculus [4]): -37% | Change (Mus musculus [2]): <-15%

CC1(COc2ccc(CC3SC(=O)NC3=O)cc2)CCCCC1 (centres undefined) [CIGLITAZONE]
Glucose level (Mus musculus [12]): 189 mg/dL

O=S1NC(/C=C/c2ccc3ccccc3c2)=NO1 (centres undefined)
Change (Mus musculus [4]): <-15%

O=S1NC(Cc2cc(Br)c3ccccc3c2)=NO1 (centres undefined)
Change (Mus musculus [2]): -21% | Change (Mus musculus [3]): <-15%

O=S1NC(Cc2ccc3ccccc3c2Cl)=NO1 (centres undefined)
Change (Mus musculus [1]; [27]): -27% | Change (Mus musculus [3]): <-15%

O=S1NC(CSc2ccc3ccccc3c2)=NO1 (centres undefined)
Change (Mus musculus [4]): -40%

CSc1ccc(Br)c2ccc(CC3=NOS(=O)N3)cc12 (centres undefined)
Change (Mus musculus [2]): -19% | Change (Mus musculus [3]): <-15%

O=S1NC(CCCc2ccc3ccccc3c2)=NO1 (centres undefined)
Change (Mus musculus [4]): <-15%

O=S1NC(c2ccc3ccccc3c2)=NO1 (centres undefined)
Change (Mus musculus [4]): <-15%

O=S1NC(Cc2ccc3c(Br)cccc3c2)=NO1 (centres undefined)
Change (Mus musculus [1]; dose 100 mg/kg): -47% and -35%

Cc1cc2ccccc2c(C)c1CC1=NOS(=O)N1 (centres undefined)
Change (Mus musculus [2]): -45% | Change (Mus musculus [3]): <-15%

COC(CC1=NOS(=O)N1)c1ccc2ccccc2c1 (centres undefined)
Change (Mus musculus [4]): <-15%

From ChEMBL document CHEMBL1126776, “Antihyperglycemic activity of novel naphthalenyl 3H-1,2,3,5-oxathiadiazole 2-oxides” (1993)
